Assay results: article PMC5797940 (Nature, 2013)

Key:
FRα = settings: O4 replaced by an amino group; cited from earlier work
reduced folate carrier = settings: folate-binding affinity of reduced folate carrier; cited from earlier work
[1] = tested on: FRα Y175, K136 and R106 alanine mutants; assay: saturation radioligand-binding assay, FRα Y175, K136 and R106 mutants; design: species or system human; settings: mutations of Y175, K136 and R106 (bond lengths ≥3.1 Å)
Procedure, shortened: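 Human FRα alanine mutants made by site-directed mutagenesis, expressed as Fc fusions in transiently transfected HEK293 cells and Ni-NTA purified. 40 nM protein captured on protein G wells (25 mM Tris pH 8.0, 150 mM NaCl, 0.1% Triton X-100) for 40 min. Ligand stripped at pH 3.5 for 1 min. Then 40 min with varied [³H]-folic acid, two washes, scintillation counting. Kd by nonlinear regression, as fold versus wild type.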

human FRα = human FRα (Homo sapiens, UniProt P15328); assay: saturation radioligand-binding assay with [^3H]-folic acid, wild-type FRα–Fc; settings: fully glycosylated FRα–Fc
Chain of human FRα (P15328 23-234): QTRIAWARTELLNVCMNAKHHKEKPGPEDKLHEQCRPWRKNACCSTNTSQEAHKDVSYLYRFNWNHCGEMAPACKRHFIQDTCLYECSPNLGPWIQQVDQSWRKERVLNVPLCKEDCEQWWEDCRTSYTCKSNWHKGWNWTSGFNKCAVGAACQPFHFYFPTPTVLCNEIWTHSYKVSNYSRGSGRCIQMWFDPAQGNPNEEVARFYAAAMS

Nc1nc(N)c2nc(CNc3ccc(C(=O)N[C@@H](CCC(=O)O)C(=O)O)cc3)cnc2n1 [aminopterin]
affinity for FRα compared with folic acid (FRα): reduced affinity

Nc1nc(=O)c2nc(CNc3ccc(C(=O)N[C@@H](CCC(=O)O)C(=O)O)cc3)cnc2[nH]1 [folate]
Km (reduced folate carrier): 1 to 10 µM

Nc1nc(=O)c2nc(CNc3ccc(C(=O)N[C@@H](CCC(=O)O)C(=O)O)cc3)cnc2[nH]1 [folic acid]
effect of the mutation on folic acid binding [1]: little effect
folic acid-binding affinity compared with the deglycosylated protein (human FRα): similar

CN(Cc1cnc2nc(N)nc(N)c2n1)c1ccc(C(=O)N[C@@H](CCC(=O)O)C(=O)O)cc1 [methotrexate]
affinity for FRα compared with folic acid (FRα): reduced affinity
